Results from ChEMBL document CHEMBL1914394, “Synthesis and spectroscopic characterization of 4-butoxyethoxy-N-octadecyl-1,8-naphthalimide as a new fluorescent probe for the determination of proteins” (Bioorg Med Chem Lett, 2011).

Experiments:
[1] = biological target: T1, Albumin (Bos taurus, UniProt P02769); assay: Binding affinity to bovine serum albumin assessed as decrease in fluorescence intensity at 1.5 x 10^-5 mol/L at pH 7.4 by fluorescence spectroscopy in presence of Pb2+ cations; type: ADME; conditions: cattle, isolated protein, pH 7.4, 15 µM
T1 sequence (P02769 whole entry): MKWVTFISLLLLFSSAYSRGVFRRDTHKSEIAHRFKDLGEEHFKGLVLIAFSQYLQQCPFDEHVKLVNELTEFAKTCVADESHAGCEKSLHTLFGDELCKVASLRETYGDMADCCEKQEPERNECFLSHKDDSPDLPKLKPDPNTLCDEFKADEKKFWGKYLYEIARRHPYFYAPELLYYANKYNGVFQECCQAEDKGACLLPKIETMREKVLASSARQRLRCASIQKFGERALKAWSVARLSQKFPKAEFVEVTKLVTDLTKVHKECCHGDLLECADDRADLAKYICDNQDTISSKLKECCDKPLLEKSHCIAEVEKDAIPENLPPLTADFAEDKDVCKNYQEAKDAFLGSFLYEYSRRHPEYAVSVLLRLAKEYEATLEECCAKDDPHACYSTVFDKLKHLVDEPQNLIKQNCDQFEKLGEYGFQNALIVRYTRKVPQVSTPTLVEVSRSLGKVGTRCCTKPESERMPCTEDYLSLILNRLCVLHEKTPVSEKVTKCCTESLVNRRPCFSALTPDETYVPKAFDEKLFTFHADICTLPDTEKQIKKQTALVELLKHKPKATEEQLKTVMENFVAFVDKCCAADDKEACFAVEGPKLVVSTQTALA
Summary of the method: (§1)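 Fluorescence of the BON–BSA system in HCl–Tris pH 7.4 recorded with each interfering ion or amino acid added at different concentrations. Excitation 373 nm; emission scanned 390–550 nm; intensity change noted.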

[2] = biological target: T1, Albumin; assay: Binding affinity to bovine serum albumin assessed as decrease in fluorescence intensity at 1.5 x 10^-5 mol/L at pH 7.4 by fluorescence spectroscopy in presence of Cu2+ cations; type: ADME; conditions: cattle, isolated protein, pH 7.4, 15 µM; summary of the method: as §1
[3] = biological target: T1, Albumin; assay: Binding affinity to bovine serum albumin assessed as binding constant at pH 7.4 at 293K by fluorescence spectroscopic analysis; type: ADME; conditions: cattle, isolated protein
Summary of the method: (§2)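 BSA fluorescence quenched by BON in HCl–Tris, pH 7.4, at four temperatures. Binding constants come from fitting the quenching data to the modified Stern–Volmer equation.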

[4] = biological target: T1, Albumin; assay: Binding affinity to bovine serum albumin assessed as decrease in fluorescence intensity at 1.5 x 10^-5 mol/L at pH 7.4 by fluorescence spectroscopy in presence of Mo6+ cations; type: ADME; conditions: cattle, isolated protein, pH 7.4, 15 µM; summary of the method: as §1
[5] = biological target: T1, Albumin; assay: Binding affinity to bovine serum albumin assessed as quenching constant at pH 7.4 at 303K by fluorescence spectroscopic analysis; type: ADME; conditions: cattle, isolated protein
Summary of the method: (§3)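 Quenching series of BSA with rising BON levels in HCl–Tris pH 7.4, run at four temperatures. KSV comes from the F0/F versus [BON] Stern–Volmer plot. The bimolecular quenching rate constant is calculated as Kq = KSV/τ0, with a biopolymer fluorescence lifetime τ0 of 10^-8 s.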

[6] = biological target: T1, Albumin; assay: Binding affinity to bovine serum albumin assessed as decrease in fluorescence intensity at 1.5 x 10^-5 mol/L at pH 7.4 by fluorescence spectroscopy in presence of lysine; type: ADME; conditions: cattle, isolated protein, pH 7.4, 15 µM; summary of the method: as §1
[7] = biological target: T1, Albumin; assay: Binding affinity to bovine serum albumin assessed as quenching constant at pH 7.4 at 308K by fluorescence spectroscopic analysis; type: ADME; conditions: cattle, isolated protein; summary of the method: as §3
[8] = biological target: T1, Albumin; assay: Binding affinity to bovine serum albumin assessed as decrease in fluorescence intensity at 1.5 x 10^-5 mol/L at pH 7.4 by fluorescence spectroscopy in presence of PO42+ anions; type: ADME; conditions: cattle, isolated protein, pH 7.4, 15 µM; summary of the method: as §1
[9] = biological target: T1, Albumin; assay: Binding affinity to bovine serum albumin assessed as binding constant at pH 7.4 at 308K by fluorescence spectroscopic analysis; type: ADME; conditions: cattle, isolated protein; summary of the method: as §2
[10] = biological target: T1, Albumin; assay: Binding affinity to bovine serum albumin assessed as decrease in fluorescence intensity at 1.5 x 10^-5 mol/L at pH 7.4 by fluorescence spectroscopy in presence of Na+ cations; type: ADME; conditions: cattle, isolated protein, pH 7.4, 15 µM; summary of the method: as §1
[11] = biological target: T1, Albumin; assay: Binding affinity to bovine serum albumin assessed as binding constant at pH 7.4 at 303K by fluorescence spectroscopic analysis; type: ADME; conditions: cattle, isolated protein; summary of the method: as §2
[12] = biological target: T1, Albumin; assay: Binding affinity to bovine serum albumin assessed as decrease in fluorescence intensity at 1.5 x 10^-5 mol/L at pH 7.4 by fluorescence spectroscopy in presence of proline; type: ADME; conditions: cattle, isolated protein, pH 7.4, 15 µM; summary of the method: as §1
[13] = biological target: T1, Albumin; assay: Binding affinity to bovine serum albumin assessed as decrease in fluorescence intensity at 10^-5 mol/L at pH 7.4 at 298K by fluorescence spectroscopy in presence of warfarin; type: ADME; set-up: scale not given: the % may be the effect or the level left; conditions: cattle, isolated protein, pH 7.4, 10 µM
Summary of the method: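 Site-marker displacement by fluorescence titration: BON and BSA held at a 10:1 molar ratio, then warfarin added stepwise to the mixture. Excitation 280 nm; emission recorded 290–400 nm.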

[14] = biological target: T1, Albumin; assay: Binding affinity to bovine serum albumin assessed as decrease in fluorescence intensity at 1.5 x 10^-5 mol/L at pH 7.4 by fluorescence spectroscopy in presence of Fe3+ cations; type: ADME; conditions: cattle, isolated protein, pH 7.4, 15 µM; summary of the method: as §1
[15] = biological target: T1, Albumin; assay: Binding affinity to bovine serum albumin assessed as decrease in fluorescence intensity at 1.5 x 10^-5 mol/L at pH 7.4 by fluorescence spectroscopy in presence of Ni2+ cations; type: ADME; conditions: cattle, isolated protein, pH 7.4, 15 µM; summary of the method: as §1
[16] = biological target: T1, Albumin; assay: Binding affinity to bovine serum albumin assessed as quenching constant at pH 7.4 at 293K by fluorescence spectroscopic analysis; type: ADME; conditions: cattle, isolated protein; summary of the method: as §3
[17] = biological target: T1, Albumin; assay: Binding affinity to bovine serum albumin assessed as stem-volmer quenching constant at pH 7.4 at 303K by fluorescence spectroscopic analysis; type: ADME; conditions: cattle, isolated protein
Summary of the method: (§4)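 BSA intrinsic fluorescence titrated with increasing BON in HCl–Tris buffer, pH 7.4, at each of four temperatures. F0/F (without/with BON) plotted against BON concentration; the Stern–Volmer quenching constant KSV is taken from the linear fit.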

[18] = biological target: T1, Albumin; assay: Binding affinity to bovine serum albumin assessed as decrease in fluorescence intensity at 1.5 x 10^-5 mol/L at pH 7.4 by fluorescence spectroscopy in presence of Cr3+ cations; type: ADME; conditions: cattle, isolated protein, pH 7.4, 15 µM; summary of the method: as §1
[19] = biological target: T1, Albumin; assay: Binding affinity to bovine serum albumin assessed as binding constant at pH 7.4 at 298K by fluorescence spectroscopic analysis; type: ADME; conditions: cattle, isolated protein; summary of the method: as §2
[20] = biological target: T1, Albumin; assay: Binding affinity to bovine serum albumin assessed as stem-volmer quenching constant at pH 7.4 at 308K by fluorescence spectroscopic analysis; type: ADME; conditions: cattle, isolated protein; summary of the method: as §4
[21] = biological target: T1, Albumin; assay: Binding affinity to bovine serum albumin assessed as decrease in fluorescence intensity at 1.5 x 10^-5 mol/L at pH 7.4 by fluorescence spectroscopy in presence of Zn2+ cations; type: ADME; conditions: cattle, isolated protein, pH 7.4, 15 µM; summary of the method: as §1
[22] = biological target: T1, Albumin; assay: Binding affinity to bovine serum albumin assessed as decrease in fluorescence intensity at 1.5 x 10^-5 mol/L at pH 7.4 by fluorescence spectroscopy in presence of Br- anions; type: ADME; conditions: cattle, isolated protein, pH 7.4, 15 µM; summary of the method: as §1
[23] = biological target: T1, Albumin; assay: Binding affinity to bovine serum albumin assessed as decrease in fluorescence intensity at 1.5 x 10^-5 mol/L at pH 7.4 by fluorescence spectroscopy in presence of tryptophane; type: ADME; conditions: cattle, isolated protein, pH 7.4, 15 µM; summary of the method: as §1
[24] = biological target: T1, Albumin; assay: Binding affinity to bovine serum albumin assessed as quenching constant at pH 7.4 at 293K by fluorescence spectroscopy; conditions: cattle, isolated protein
[25] = biological target: T1, Albumin; assay: Binding affinity to bovine serum albumin assessed as decrease in fluorescence intensity at 1.5 x 10^-5 mol/L at pH 7.4 by fluorescence spectroscopy in presence of Mn2+ cations; type: ADME; conditions: cattle, isolated protein, pH 7.4, 15 µM; summary of the method: as §1
[26] = biological target: T1, Albumin; assay: Binding affinity to bovine serum albumin assessed as stem-volmer quenching constant at pH 7.4 at 298K by fluorescence spectroscopic analysis; type: ADME; conditions: cattle, isolated protein; summary of the method: as §4
[27] = biological target: T1, Albumin; assay: Binding affinity to bovine serum albumin assessed as decrease in fluorescence intensity peak1 at 1.71 x 10^-5 mol/L at pH 7.4 at 293K by three-dimensional fluorescence spectroscopy analysis; type: ADME; set-up: scale not given: the % may be the effect or the level left; conditions: cattle, isolated protein, pH 7.4, 17.1 µM
[28] = biological target: T1, Albumin; assay: Binding affinity to bovine serum albumin assessed as stem-volmer quenching constant at pH 7.4 at 293K by fluorescence spectroscopic analysis; type: ADME; conditions: cattle, isolated protein; summary of the method: as §4
[29] = biological target: T1, Albumin; assay: Binding affinity to bovine serum albumin assessed as decrease in fluorescence intensity at 1.5 x 10^-5 mol/L at pH 7.4 by fluorescence spectroscopy in presence of SO42+ anions; type: ADME; conditions: cattle, isolated protein, pH 7.4, 15 µM; summary of the method: as §1
[30] = biological target: T1, Albumin; assay: Binding affinity to bovine serum albumin assessed as decrease in fluorescence intensity at 1.5 x 10^-5 mol/L at pH 7.4 by fluorescence spectroscopy in presence of glycine; type: ADME; conditions: cattle, isolated protein, pH 7.4, 15 µM; summary of the method: as §1
[31] = biological target: T1, Albumin; assay: Binding affinity to bovine serum albumin assessed as quenching constant at pH 7.4 at 298K by fluorescence spectroscopic analysis; type: ADME; conditions: cattle, isolated protein; summary of the method: as §3
[32] = biological target: T1, Albumin; assay: Binding affinity to bovine serum albumin assessed as decrease in fluorescence intensity peak2 at 1.71 x 10^-5 mol/L at pH 7.4 at 293K by three-dimensional fluorescence spectroscopy analysis; type: ADME; set-up: scale not given: the % may be the effect or the level left; conditions: cattle, isolated protein, pH 7.4, 17.1 µM
[33] = biological target: T1, Albumin; assay: Binding affinity to bovine serum albumin assessed as decrease in fluorescence intensity at 1.5 x 10^-5 mol/L at pH 7.4 by fluorescence spectroscopy in presence of Mg2+ cations; type: ADME; conditions: cattle, isolated protein, pH 7.4, 15 µM; summary of the method: as §1
[34] = biological target: T1, Albumin; assay: Binding affinity to bovine serum albumin assessed as decrease in fluorescence intensity at 1.5 x 10^-5 mol/L at pH 7.4 by fluorescence spectroscopy in presence of tyrosine; type: ADME; conditions: cattle, isolated protein, pH 7.4, 15 µM; summary of the method: as §1
[35] = biological target: T1, Albumin; assay: Binding affinity to bovine serum albumin assessed as decrease in fluorescence intensity at 1.5 x 10^-5 mol/L at pH 7.4 by fluorescence spectroscopy in presence of Ca2+ cations; type: ADME; conditions: cattle, isolated protein, pH 7.4, 15 µM; summary of the method: as §1
[36] = biological target: T1, Albumin; assay: Binding affinity to bovine serum albumin assessed as decrease in fluorescence intensity at 1.5 x 10^-5 mol/L at pH 7.4 by fluorescence spectroscopy in presence of K+ cations; type: ADME; conditions: cattle, isolated protein, pH 7.4, 15 µM; summary of the method: as §1
[37] = biological target: T1, Albumin; assay: Binding affinity to bovine serum albumin assessed as decrease in fluorescence intensity at 1.5 x 10^-5 mol/L at pH 7.4 by fluorescence spectroscopy in presence of Cl- anions; type: ADME; conditions: cattle, isolated protein, pH 7.4, 15 µM; summary of the method: as §1

Structure (SMILES): CCCCCCCCCCCCCCCCCCN1C(=O)c2cccc3c(OCCOCCCC)ccc(c23)C1=O
- Activity [1]: Not Active
- Activity [2]: Not Active
- Kb [3]: 3.89 ×10³ L/mol
- Activity [4]: Not Active
- Kq [5]: 8.76 ×10¹¹ L/mol/s
- Activity [6]: Active
- Kq [7]: 8.54 ×10¹¹ L/mol/s
- Activity [8]: Active
- Kb [9]: 1.77 ×10³ L/mol
- Activity [10]: Not Active
- Kb [11]: 2.12 ×10³ L/mol
- Activity [12]: Active
- Activity [13]: 42%
- Activity [14]: Not Active
- Activity [15]: Not Active
- Kq [16]: 9.4 ×10¹¹ L/mol/s
- KSV [17]: 8.76 ×10³ L/mol
- Activity [18]: Not Active
- Kb [19]: 2.82 ×10³ L/mol
- KSV [20]: 8.54 ×10³ L/mol
- Activity [21]: Not Active
- Activity [22]: Active
- Activity [23]: Active
- Activity [24]: Active
- Activity [25]: Not Active
- KSV [26]: 9.03 ×10³ L/mol
- Activity [27]: 25.16%
- KSV [28]: 9.4 ×10³ L/mol
- Activity [29]: Active
- Activity [30]: Active
- Kq [31]: 9.03 ×10¹¹ L/mol/s
- Activity [32]: 37.24%
- Activity [33]: Not Active
- Activity [34]: Active
- Activity [35]: Not Active
- Activity [36]: Not Active
- Activity [37]: Active
